≈ marks a conversion by molar mass, not a printed value.
Experiments:
[1] = test system: MCF7; test: Cytotoxicity against human MCF7 cells after 7 days; assay type: functional; conditions: MCF7, 168 h, read-out: ED50 (the source's name)
Method in brief: (§1)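 This was a seven-day in vitro cytotoxicity test run under standard protocols on three solid tumor lines: A-549 (human lung carcinoma), MCF-7 (human breast carcinoma) and HT-29 (human colon adenocarcinoma). Adriamycin was the positive control.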

[2] = test system: A549; test: Cytotoxicity against human A549 cells after 7 days; assay type: functional; conditions: A549, 168 h, read-out: ED50 (the source's name); method in brief: as §1
[3] = test system: Agrobacterium tumefaciens; test: Antitumor activity against Agrobacterium tumefaciens-induced crown gall tumors in potato by disk test relative to control; assay type: functional
Method in brief: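 Crown gall tumors on potato discs were scored, and the read-out was % inhibition relative to control. The assay was run in-house.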

[4] = Toxicity in brine shrimp larvae; assay type: organism-based; conditions: artemia, in vivo
[5] = test system: HT-29; test: Cytotoxicity against human HT-29 cells after 7 days; assay type: functional; conditions: HT-29, 168 h, read-out: ED50 (the source's name); method in brief: as §1

SMILES	EC50 [1]	EC50 [2]	T/C [3]	LC50 [4]	EC50 [5]
Oc1cccc(CCCCCCCCCCCCc2ccccc2)c1	2.09 µg/mL (≈ 6.17 µM)	1.85 µg/mL (≈ 5.46 µM)	39%	1.37 µg/mL (≈ 4.05 µM)	2.62 µg/mL (≈ 7.74 µM)
Oc1cccc(CCCCCCCCCCc2ccccc2)c1	7.76 µg/mL (≈ 25 µM)	35 µg/mL (≈ 113 µM)	54%	0.45 µg/mL (≈ 1.45 µM)	28.6 µg/mL (≈ 92.1 µM)
Oc1cc(O)cc(CCCCCCCCCCc2ccccc2)c1	2.69 µg/mL (≈ 8.24 µM)	3.49 µg/mL (≈ 10.7 µM)	62%	0.47 µg/mL (≈ 1.44 µM)	3.24 µg/mL (≈ 9.92 µM)
O=C(O)c1c(O)cccc1CCCCCCCCCCCCc1ccccc1	3.06 µg/mL (≈ 8 µM)	15 µg/mL (≈ 39.2 µM)	61%	1.24 µg/mL (≈ 3.24 µM)	2.98 µg/mL (≈ 7.79 µM)
CC(=O)c1c(O)cc(O)cc1CCCCCCCCCCc1ccccc1	2.87 µg/mL (≈ 7.79 µM)	3.22 µg/mL (≈ 8.74 µM)	30%	0.18 µg/mL (≈ 0.488 µM)	4.47 µg/mL (≈ 12.1 µM)
Oc1cc(O)cc(CCCCCCCCCCCCc2ccccc2)c1	1.84 µg/mL (≈ 5.19 µM)	3.26 µg/mL (≈ 9.2 µM)	45%	0.33 µg/mL (≈ 0.931 µM)	2.87 µg/mL (≈ 8.1 µM)
COc1ccc(-c2coc3cc(O)cc(O)c3c2=O)cc1 [BIOCHANIN]	5.49 µg/mL (≈ 19.3 µM)	19.8 µg/mL (≈ 69.5 µM)	54%	107 µg/mL (≈ 376 µM)	28.4 µg/mL (≈ 99.8 µM)
CCCCCCCCCCCCCCCc1cc(O)cc(O)c1 [CARDOL]	2.41 µg/mL (≈ 7.52 µM)	2.37 µg/mL (≈ 7.39 µM)	41%	7.65 µg/mL (≈ 23.9 µM)	3.25 µg/mL (≈ 10.1 µM)
COc1cccc2c1C(=O)c1c(O)c3c(c(O)c1C2=O)C[C@@](O)(C(=O)CO)C[C@@H]3O[C@H]1C[C@H](N)[C@H](O)[C@H](C)O1 [DOXORUBICIN]	0.147 µg/mL (≈ 0.27 µM)	0.00148 µg/mL (≈ 0.00272 µM)			0.00669 µg/mL (≈ 0.0123 µM)
COc1ccc(-c2coc3cc(O)ccc3c2=O)cc1 [FORMONONETIN]	1.96 µg/mL (≈ 7.31 µM)	2.87 µg/mL (≈ 10.7 µM)	79%	22.7 µg/mL (≈ 84.6 µM)	6.43 µg/mL (≈ 24 µM)
Oc1cccc(CCCCCCCCC[C@H](O)c2ccccc2)c1 [KNEGLOMERATANOL]	2.32 µg/mL (≈ 7.11 µM)	5.99 µg/mL (≈ 18.3 µM)	29%	0.21 µg/mL (≈ 0.643 µM)	9.33 µg/mL (≈ 28.6 µM)
CC(=O)c1c(O)cc(O)cc1CCCCCCCCc1ccccc1 [KNEGLOMERATANONE A]	3.44 µg/mL (≈ 10.1 µM)	3.89 µg/mL (≈ 11.4 µM)	38%	0.37 µg/mL (≈ 1.09 µM)	18.8 µg/mL (≈ 55.3 µM)
CCCCCCCCCCCCCc1cc(O)cc(O)c1C(C)=O [KNEGLOMERATANONE B]	1.12 µg/mL (≈ 3.35 µM)	2.3 µg/mL (≈ 6.88 µM)	38%	1.92 µg/mL (≈ 5.74 µM)	6.56 µg/mL (≈ 19.6 µM)

Source: ChEMBL document CHEMBL1149048, “Kneglomeratanol, kneglomeratanones A and B, and related bioactive compounds from Knema glomerata” (J Nat Prod, 1994)
